# Measurements as given in ChEMBL document CHEMBL1123481, “Structure-activity relationships of (arylalkyl)imidazole anticonvulsants: comparison of the (fluorenylalkyl)imidazoles with nafimidone and denzimol” (J Med Chem, 1986).
# Active and inactive are the calls of the source. The calls are words filed in the database; no cut-off is given here.
# How the values were obtained:
# Mus musculus [1] = test: Compound was tested for effective dose in mice by pentylenetetrazole assay (administered subcutaneously); No effect at highest dose of 200 mg/kg; type: functional, organism-based; parameters: dose 200 mg/kg
# Summary of the method: (§1)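 Test compound was given orally to mice. At its previously determined time of peak effect, pentylenetetrazole (110 mg/kg in water, 10 mL/kg) was injected sc into the neck skin fold. Mice were watched for 15 min for presence or absence of a clonic seizure. Where protection was bell-shaped, the value is the dose giving maximum protection.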
# Mus musculus [2] = test: Compound was tested for effective dose in mice by horizontal screen assay (administered orally); No effect at highest dose of 200 mg/kg; type: functional, organism-based; parameters: dose 200 mg/kg
# Summary of the method: (§2)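 Fasted, pre-trained male CF1 mice (20–25 g) were dosed orally across a range of doses, given as a suspension in 5% acacia/water. Each mouse was placed on a 13 cm square wire screen, and the screen was rotated 180°. The score was return to the top within 1 min. Time of peak effect was scanned at 0.5–4 h. Each compound was then retested at that time with at least 4 doses and 12 mice per dose.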
# Mus musculus [3] = test: Effective dose in mice by maximal electroshock assay, administered orally; type: functional; details: po
# Summary of the method: (§3)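 Mice were dosed orally across a range of doses, given in 5% acacia/water. Time of peak effect was found by shocking at 0.5, 1, 2, 3 and 4 h. Corneal electroshock was 40 mA, 0.1 s, ac. Each compound was retested at peak time with at least four doses and 12 mice per dose. The ED50 for prevention of tonic-extensor convulsion was calculated by Litchfield–Wilcoxon; 95% confidence limits are given.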
# Mus musculus [4] = species: Mus musculus; test: Compound was tested for time to peak anticonvulsant effect (TPE); type: functional
# Summary of the method: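 Time to peak effect after oral dosing in 5% acacia/water was estimated by testing mice at 0.5, 1, 2, 3 and 4 h posttreatment in the MES and horizontal screen tests.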
# Mus musculus [5] = test: Effective dose in mice by pentylenetetrazole assay (administered subcutaneously); No effect at highest dose of 400 mg/kg; type: functional, organism-based; parameters: dose 400 mg/kg; summary of the method: as §1
# Mus musculus [6] = test: Effective dose in mice by horizontal screen assay (administered orally); type: functional; details: po; summary of the method: as §2
# Mus musculus [7] = test: Compound was tested for effective dose in mice by pentylenetetrazole assay (administered subcutaneously); No effect at highest dose of 100 mg/kg; type: functional, organism-based; parameters: dose 100 mg/kg; summary of the method: as §1
# Mus musculus [8] = species: Mus musculus; test: Potentiation of hexobarbital-induced sleeping time in mice; type: functional
# Summary of the method: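 Groups of 10 fasted mice received compound orally at 10 mg/kg in 5% acacia/water (10 mL/kg). At the compound's time of peak effect they were given hexobarbital 100 mg/kg ip, solubilized with stoichiometric NaOH. Sleeping time, measured as loss of righting reflex, was recorded to the nearest minute. Values are mean ± SEM.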
# Mus musculus [9] = test: Effective dose in mice by pentylenetetrazole assay (administered subcutaneously); type: functional; details: sc; summary of the method: as §1
# Mus musculus [10] = test: Effective dose in mice by horizontal screen assay (administered orally); No effect at highest dose of 400 mg/kg; type: functional, organism-based; parameters: dose 400 mg/kg; summary of the method: as §2
# Mus musculus [11] = test: Compound was tested for effective dose in mice by maximal electroshock assay (administered per orally); type: functional; details: po; summary of the method: as §3
# Mus musculus [12] = test: Compound was tested for effective dose in mice by pentylenetetrazole assay (administered subcutaneously); No effect at highest dose of 800 mg/kg; type: functional, organism-based; parameters: dose 800 mg/kg; summary of the method: as §1
# Mus musculus [13] = test: Compound was tested for effective dose in mice by pentylenetetrazole assay (administered subcutaneously); Ca 400; type: functional; details: sc; summary of the method: as §1
# [14] = molecular target: T1, GABA-A receptor; anion channel (Rattus norvegicus) (UniProt O09028+P15431+P18506+P18508+P19969+P20236+P23574+P23576+P28471+P28473+P30191+P62813+P63079+P63138+Q91ZM7+Q9ES14); test: In vitro displacement of [3H]flunitrazepam binding to cortical membranes at 5e-5M concentration
# Summary of the method: (§4)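 Rat cortical membranes (180 μg protein) were incubated with 2 nM [3H]flunitrazepam in 50 mM Tris-HCl pH 7.4 for 40 min at 4 °C, with test compound at 5×10^-5 M, in triplicate. Samples were filtered and washed three times with ice-cold buffer. Nonspecific binding was defined with 3 μM diazepam. Results are given as % of control, mean ± SEM.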
# [15] = molecular target: T1, GABA-A receptor; anion channel (Rattus norvegicus); test: In vivo displacement of [3H]flunitrazepam binding to rat cortical membranes after 20 mg/kg ip dose; type: organism-based; parameters: dose 20 mg/kg; details: Membrane, at 20 mg/kg
# Summary of the method: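 Male Sprague-Dawley rats (100 g; five per group) received saline or compound at 20 mg/kg ip. After 30 min, [3H]flunitrazepam (100 μCi/kg) was given iv via the tail vein. Rats were killed 20 min later. Cortex was homogenized in 50 mM Tris-HCl pH 7.4, and the particulate fraction was filtered and rinsed. Results are given as % of saline control, mean ± SEM.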
# Mus musculus [16] = test: Compound was tested for effective dose in mice by pentylenetetrazole assay (administered subcutaneously);No effect at highest dose of 200 mg/kg; type: functional, organism-based; parameters: dose 200 mg/kg; summary of the method: as §1
# Mus musculus [17] = test: Compound was tested for effective dose in mice by horizontal screen assay (administered orally; No effect at highest dose of 200 mg/kg
# Mus musculus [18] = test: Compound was tested for effective dose in mice by horizontal screen assay (administered orally); No effect at highest dose of 300 mg/kg; type: functional, organism-based; parameters: dose 300 mg/kg; summary of the method: as §2
# [19] = molecular target: Gamma-aminobutyric acid receptor subunit gamma-1 (Rattus norvegicus) (UniProt P23574); test: In vitro displacement of [3H]flunitrazepam binding to rat cortical membranes at 50 uM (No effect); type: cell membranes; details: Membrane; summary of the method: as §4
# Chain of Gamma-aminobutyric acid receptor subunit gamma-1 (Rattus norvegicus) (P23574 whole entry): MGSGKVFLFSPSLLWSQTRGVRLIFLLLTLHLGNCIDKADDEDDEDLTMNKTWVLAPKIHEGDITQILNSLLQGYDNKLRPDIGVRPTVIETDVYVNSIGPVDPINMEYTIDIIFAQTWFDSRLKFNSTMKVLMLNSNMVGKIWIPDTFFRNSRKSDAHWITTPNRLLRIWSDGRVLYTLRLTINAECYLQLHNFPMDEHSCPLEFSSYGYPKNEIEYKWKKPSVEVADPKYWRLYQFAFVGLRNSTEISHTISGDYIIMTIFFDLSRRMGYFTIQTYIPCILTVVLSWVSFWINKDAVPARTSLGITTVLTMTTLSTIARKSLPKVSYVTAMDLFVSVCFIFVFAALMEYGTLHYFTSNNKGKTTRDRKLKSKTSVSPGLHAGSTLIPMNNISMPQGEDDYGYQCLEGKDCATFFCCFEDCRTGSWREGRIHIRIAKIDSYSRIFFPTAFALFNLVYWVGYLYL
# Mus musculus [20] = test: Compound was tested for effective dose in mice by horizontal screen assay (administered orally); No effect at highest dose of 100 mg/kg; type: functional, organism-based; parameters: dose 100 mg/kg; summary of the method: as §2
# Mus musculus [21] = test: Compound was tested for effective dose in mice by maximal electroshock assay (administered orally); No effect at highest dose of 300 mg/kg; type: functional, organism-based; parameters: dose 300 mg/kg; summary of the method: as §3
# Mus musculus [22] = test: Compound was tested for effective dose in mice by horizontal screen assay (administered orally); Ca 550; type: functional; details: po; summary of the method: as §2
# [23] = molecular target: T1, GABA-A receptor; anion channel (Rattus norvegicus); test: In vitro displacement of [3H]flunitrazepam binding from rat cortical membranes at 50 uM; type: cell membranes; details: Membrane; summary of the method: as §4
# Mus musculus [24] = test: Compound was tested for effective dose in mice by horizontal screen assay (administered orally); No effect at highest dose of 800 mg/kg; type: functional, organism-based; parameters: dose 800 mg/kg; summary of the method: as §2
# Mus musculus [25] = test: Compound was tested for effective dose in mice by maximal electroshock assay (administered orally); No effect at highest dose of 800 mg/kg; type: functional, organism-based; parameters: dose 800 mg/kg; summary of the method: as §3
# Mus musculus [26] = test: Effective dose in mice by horizontal screen assay (administered orally); No effect at highest dose of 200 mg/kg
# Mus musculus [27] = test: Effective dose in mice by pentylenetetrazole assay (administered subcutaneously); No effect at highest dose of 200 mg/kg
Structure (SMILES),ED50 (Mus musculus [3]) [mg/kg],TPE (Mus musculus [4]) [h],ED50 (Mus musculus [6]) [mg/kg],ED50 (Mus musculus [9]) [mg/kg],ED50 (Mus musculus [10]),other results
O=C(CCCn1ccnc1)c1ccc2c(c1)Cc1ccccc1-2,27,0.5,,,,ED50 (Mus musculus [1]): No effect; ED50 (Mus musculus [2]): No effect
c1ccc2c(c1)Cc1cc(C3(Cn4ccnc4)OCCCO3)ccc1-2,,1,> 400,,,ED50 (Mus musculus [5]): No effect
c1ccc2c(c1)Cc1cc(C3(Cn4ccnc4)OCCO3)ccc1-2,,4,> 100,,,ED50 (Mus musculus [7]): No effect; ST (Mus musculus [8]): 88.7 min
Cc1cn(CC(=O)c2ccc3c(c2)Cc2ccccc2-3)cn1,,1,> 400,,,ED50 (Mus musculus [5]): No effect
O=C(Cn1ccnc1)c1csc2ccccc12,59,1,,> 400,No effect,
CCC(C(=O)c1ccc2c(c1)Cc1ccccc1-2)n1ccnc1 (centres undefined),,1,,> 400,No effect,
O=C(Cn1ccnc1)c1ccc2c(c1)Cc1cc(Br)ccc1-2,,2,,,No effect,ED50 (Mus musculus [5]): No effect
CC1(C)c2ccccc2-c2ccc(C(=O)Cn3ccnc3)cc21,,1,> 400,> 400,,
O=C(OC(Cn1ccnc1)c1ccc2c(c1)Cc1ccccc1-2)c1ccccc1 (centres undefined),,1,,> 400,No effect,
CC(O)(Cn1ccnc1)c1ccc2c(c1)Cc1ccccc1-2 (centres undefined),10,2,,,No effect,ED50 (Mus musculus [11]): 10 mg/kg; ED50 (Mus musculus [5]): No effect; ST (Mus musculus [8]): 146.9 min
CC(C(=O)c1ccc2c(c1)Cc1ccccc1-2)n1ccnc1 (centres undefined),,1.5,> 400,260,,ST (Mus musculus [8]): 103 min
COc1ccc2c(c1)Cc1cc(C(=O)Cn3ccnc3)ccc1-2,360,2,,,No effect,ED50 (Mus musculus [12]): No effect; ST (Mus musculus [8]): 56.9 min
c1ccc2c(c1)Cc1cc(C3(CCn4ccnc4)OCCO3)ccc1-2,,1,,> 400,No effect,
O=C(Cn1ccnc1)c1cc2ccccc2s1,86,1,> 400,> 400,,
OC(Cn1ccnc1)c1ccc2c(c1)Cc1ccccc1-2 (centres undefined),,1,,,,ED50 (Mus musculus [13]): 400 mg/kg; ED50 (Mus musculus [2]): No effect; ST (Mus musculus [8]): 118.3 min
Cc1ccc2c(c1)Cc1cc(C(=O)Cn3ccnc3)ccc1-2,,2,,,No effect,ED50 (Mus musculus [5]): No effect
O=C(Cn1ccnc1)c1ccc2ccccc2c1 [NAFIMIDONE],56,1,,> 400,inactive,Control [14]: 102%; Control [15]: 116%; ST (Mus musculus [8]): 59.1 min
c1ccc2cc(CCn3ccnc3)ccc2c1,51,1,> 200,> 200,,
O=C(Cn1ccnc1)c1cccc2c1Cc1ccccc1-2,19,2,> 100,> 200,,
CC1c2ccccc2-c2ccc(C(=O)Cn3ccnc3)cc21 (centres undefined),,2,,,,ED50 (Mus musculus [16]): No effect; ST (Mus musculus [8]): 69.7 min; ED50 (Mus musculus [17]): No effect

Structure (SMILES),ED50 (Mus musculus [3]) [mg/kg],TPE (Mus musculus [4]) [h],ED50 (Mus musculus [6]) [mg/kg],ED50 (Mus musculus [9]) [mg/kg],ED50 (Mus musculus [10]),other results
O=C(Cn1ccnc1)c1cccc2c1-c1ccccc1C2,,1,> 400,400,,
O=C(Cn1ccnc1)c1ccc2c(c1)-c1ccccc1CC2,71,1,,> 400,No effect,
O=C(Cn1ccnc1)c1cc2ccccc2o1,30,1.5,,> 400,,Control [14]: 99.1%; Control [15]: 142%; ED50 (Mus musculus [18]): inactive; Binding [19]: inactive
OC(Cn1ccnc1)c1ccc(CCc2ccccc2)cc1 (centres undefined) [DENZIMOL],12,1,,,,ST (Mus musculus [8]): 157.4 min; ED50 (Mus musculus [20]): No effect
CC(C)c1ccc2c(c1)Cc1cc(C(=O)Cn3ccnc3)ccc1-2,190,2,,,No effect,ED50 (Mus musculus [5]): No effect
c1ccc2cc(CCc3ncc[nH]3)ccc2c1,,1,,,,ED50 (Mus musculus [21]): No effect
CCc1ccc2c(c1)Cc1cc(C(=O)Cn3ccnc3)ccc1-2.Cl,240,1,,> 400,No effect,
CC1COC(Cn2ccnc2)(c2ccc3c(c2)Cc2ccccc2-3)O1 (centres undefined),,2,> 400,> 200,,
c1ccc2c(c1)Cc1cc(CCn3ccnc3)ccc1-2,17.8,2,> 100,> 200,,
O=C(Cn1ccnc1)c1ccc2c(c1)CCc1ccccc1-2,60,2,,,,ED50 (Mus musculus [5]): No effect; ED50 (Mus musculus [22]): 550 mg/kg
O=C(Cn1ccnc1)c1ccc2c(ccc3ccccc32)c1,150,1,> 400,> 400,,Control [14]: 128%; Control [15]: 128%; Binding [23]: 28%
O=C(Cn1ccnc1)c1ccc2ccc3ccccc3c2c1,52,1,> 400,> 400,,Control [14]: 123%; Control [15]: 121%; Binding [23]: 23%
O=C(Cn1cnc(-c2ccccc2)c1)c1ccc2c(c1)Cc1ccccc1-2,,2,,,,ED50 (Mus musculus [12]): No effect; ED50 (Mus musculus [24]): No effect; ED50 (Mus musculus [25]): No effect
c1ccc2c(c1)Cc1cc(C3(Cn4ccnc4)SCCS3)ccc1-2,,2,> 400,> 400,,
Cc1nccn1CC(=O)c1ccc2c(c1)Cc1ccccc1-2,,1,> 400,,,
O=C(CCn1ccnc1)c1ccc2c(c1)Cc1ccccc1-2,,1,> 200,> 100,,
CCc1nccn1CC(=O)c1ccc2c(c1)Cc1ccccc1-2,190,2,> 400,> 400,,
OC(CCn1ccnc1)c1ccc2c(c1)Cc1ccccc1-2 (centres undefined),,1,> 400,,,ED50 (Mus musculus [5]): No effect; ST (Mus musculus [8]): 75 min
CC1(C)COC(Cn2ccnc2)(c2ccc3c(c2)Cc2ccccc2-3)OC1,,2,,,,ED50 (Mus musculus [26]): No effect; ED50 (Mus musculus [27]): No effect
